HTRA1 inh: HTRA1 serine protease inhibitors, primary screen, biochemical, fluorescence polarization, HTS | Q92743 | recombinant HTRA1, FP-rhodamine activity-based probe | inhibition, % at 5.96 µM | 340,000 tested, 0.5% active; in the data active means inhibition above about 36%
Target sequence (Q92743 whole entry, looked up): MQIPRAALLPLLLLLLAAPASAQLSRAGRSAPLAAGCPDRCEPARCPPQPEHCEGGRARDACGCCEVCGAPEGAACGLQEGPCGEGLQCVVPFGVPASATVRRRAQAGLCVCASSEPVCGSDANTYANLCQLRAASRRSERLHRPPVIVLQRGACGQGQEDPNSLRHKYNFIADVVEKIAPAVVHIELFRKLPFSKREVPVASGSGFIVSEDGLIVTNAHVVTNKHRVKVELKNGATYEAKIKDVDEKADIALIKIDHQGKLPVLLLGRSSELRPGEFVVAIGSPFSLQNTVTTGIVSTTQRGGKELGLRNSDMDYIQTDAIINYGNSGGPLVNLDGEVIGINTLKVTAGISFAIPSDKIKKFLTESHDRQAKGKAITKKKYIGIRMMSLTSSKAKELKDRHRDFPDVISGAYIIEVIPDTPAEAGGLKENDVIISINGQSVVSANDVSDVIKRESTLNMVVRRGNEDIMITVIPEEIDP
PAFAH2 FP inh: PAFAH2 enzyme inhibitors, primary screen, biochemical, fluorescence polarization, human; Platelet-activating factor acetylhydrolase 2, cytoplasmic (Homo sapiens), Q99487; 340,000 tested, 0.99% active; inhibition, % at 3.39 µM; recombinant PAFAH2, FP-rhodamine activity probe; AID 492956, 2010;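 active means inhibition above the mean over all tested compounds plus 3 SD, cut at about 30% in these data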;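 further: inhibitors block probe labeling of enzyme so polarization drops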
PAFAH1B2 FP inh: PAFAH1B2 enzyme inhibitors, primary screen, biochemical, fluorescence polarization, human; Platelet-activating factor acetylhydrolase IB subunit alpha2 (Homo sapiens), P68402; inhibition, % at 3.39 µM; AID 492953, 2010; recombinant PAFAH1B2, FP-rhodamine activity probe; 340,000 tested, 1.2% active;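 active means inhibition above the mean of all tested compounds plus 3 SD, cut at about 24% in these data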
Target sequence (P68402 whole entry, looked up): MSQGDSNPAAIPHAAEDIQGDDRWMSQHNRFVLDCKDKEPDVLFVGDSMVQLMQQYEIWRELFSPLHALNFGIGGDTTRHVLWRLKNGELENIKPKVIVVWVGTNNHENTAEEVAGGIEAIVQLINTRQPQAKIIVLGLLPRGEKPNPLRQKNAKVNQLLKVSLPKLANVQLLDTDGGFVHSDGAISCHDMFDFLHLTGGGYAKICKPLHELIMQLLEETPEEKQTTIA
PAFAH1B3 inh: PAFAH1B3 enzyme inhibitors, primary screen, biochemical, fluorescence polarization, human. recombinant PAFAH1B3, FP-rhodamine probe. inhibition, % at 3.39 µM. 340,000 tested, 0.28% active;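 active means inhibition above the screen-wide average of all tested compounds plus 3 SD, cut at about 25% in these data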
pPAFAH FP inh: pPAFAH enzyme inhibitors, primary screen, biochemical, fluorescence polarization, human | recombinant pPAFAH, FP-rhodamine probe fluorescence polarization | inhibition, % at 3.39 µM | 330,000 tested, 1.5% active | AID 463082, 2010;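 active means inhibition above the mean inhibition across the screen plus 3 SD, cut at about 25% in these data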;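 further: inhibitors block binding of the rhodamine activity-based probe so polarization drops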
mABHD4 FP: ABHD4 inhibitors, primary screen, biochemical, fluorescence polarization, mouse; (Lyso)-N-acylphosphatidylethanolamine lipase (Mus musculus), Q8VD66; purified mABHD4, FP-Rh probe fluorescence polarization; inhibition, % at 8.92 µM; 370,000 tested, 0.54% active; AID 720543, 2013;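 active means inhibition exceeding the mean over every tested compound plus 3 SD, cut at about 30% in these data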
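assay system = mABHD4 protein | compound dosing = single nominal dose of 8.92 µM, 0.89% DMSO final | read-out basis = percent inhibition of probe binding, normalized to plate controls | schedule = Enzyme–compound pre-incubation 45 min, then probe 60 min, both 25 °C | detection = fluorescence polarization, excitation 525 nm, emission 598 nm, BODIPY TMR filters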
Of the large screens only hits and unclear results are named; the others gave an inactive call. Most compounds without a hit are left out; they make up all but 2.8% or so of the library.

COc1ccccc1NC(=S)NCCc1ccc(Cl)cc1	PAFAH1B2 FP inh 34
CCOC(=O)C1=C(C)NC(=O)NC1c1ccc(N(C)C)cc1 (configuration not stated)	none (no result: pPAFAH FP inh)
O=C(CNS(=O)(=O)c1ccccc1)NCC(=O)OCc1ccc(Br)cc1	PAFAH1B2 FP inh 44.9
CC(C)(C)OC(=O)[C@H]1[C@H](c2ccc([N+](=O)[O-])cc2)C2(C(=O)c3ccccc3C2=O)C2c3ccccc3C=NN21 (some centres not stated)	PAFAH1B2 FP inh 84
CCC[C@H]1[C@@H](OC(=O)NCc2cccs2)CC[C@@]23CCCN2C(=O)CCC[C@@H]13	none (no result: HTRA1 inh, PAFAH2 FP inh, PAFAH1B2 FP inh, PAFAH1B3 inh, pPAFAH FP inh)
CC(C)c1ccc(NS(=O)(=O)c2ccc(-n3cccn3)cc2)cc1	pPAFAH FP inh 25.4
Cc1cccc(OCCNS(=O)(=O)c2ccc(Cl)cc2)c1	PAFAH1B2 FP inh 24
O=C(Cn1c(O)c(/C=C2\C=Nc3ccccc32)sc1=O)N1CCOCC1	none
O=S1(=O)c2ccc(N3CCSCC3)cc2Oc2ccccc2CN1Cc1cn(Cc2cccc(F)c2)nn1	none (no result: HTRA1 inh, PAFAH2 FP inh, PAFAH1B2 FP inh, PAFAH1B3 inh, pPAFAH FP inh)
COC(=O)[C@]12C[C@H](CC(=O)NCc3cccc4ccccc34)C(=O)N(CCc3ccc(OC)c(OC)c3)C1=C[C@H](C(C)C)O[C@@H]2C1CC1	none (no result: HTRA1 inh, PAFAH2 FP inh, PAFAH1B2 FP inh, PAFAH1B3 inh, pPAFAH FP inh)
CCN(Cc1ccccc1)c1ccc(/C=N/NS(=O)(=O)c2cccc([N+](=O)[O-])c2)cc1	PAFAH1B2 FP inh 45.1
O=C(O)c1cc(O)ccc1NC(=O)C(c1ccccc1)c1ccccc1	PAFAH1B2 FP inh 24
Cn1cnc(S(=O)(=O)N2CCN(c3ccc(Cl)cc3)CC2)c1	PAFAH1B2 FP inh 28
Oc1cccc(Nc2nc(O)c(/C=C3\C=Nc4ccccc43)s2)c1	pPAFAH FP inh 28.2
O=C(CCc1ccc(O)cc1)c1c(O)cc(O)cc1O	PAFAH1B2 FP inh 31
O=S(=O)(c1ccc(S(=O)(=O)n2cnc3ccccc32)cc1)N1CCCCCC1	none
O=C(CSc1nnc(-c2ccco2)n1Cc1ccco1)c1ccc([N+](=O)[O-])cc1	none (no result: HTRA1 inh, PAFAH2 FP inh, PAFAH1B2 FP inh, PAFAH1B3 inh, pPAFAH FP inh)
O=C(N1CCOCC1)N1CCN(S(=O)(=O)c2ccc(Cl)cc2)CC1	PAFAH1B2 FP inh 25
CC1=NN(c2ccccc2)C(=O)C1N=Nc1ccc(C)cc1 (configuration not stated)	none (no result: HTRA1 inh, PAFAH2 FP inh, PAFAH1B2 FP inh, PAFAH1B3 inh, mABHD4 FP)
Cc1ccc(C(=O)OCC(=O)NCCNC(=O)COC(=O)c2ccc(C)o2)o1	none
CC(=O)NCCC(=O)Nc1ncc(S(=O)(=O)c2ccc([N+](=O)[O-])cc2)s1	PAFAH1B2 FP inh 26
Cc1ccc(S(=O)(=O)N2CC(O)C[C@H]2C(=O)OCC(=O)Nc2ccc(N3CCCCC3)cc2)cc1C (some centres not stated)	pPAFAH FP inh 25
Cc1cc(NCc2ccccn2)n2nc(C)c(-c3ccc(Cl)cc3)c2n1	none
CC1=C[C@]2(CN(CC3CC3)C3=N[C@H](c4ccccc4)CC(=O)N32)n2c(=O)n(-c3ccccc3)c(=O)n2C1	none (no result: HTRA1 inh, PAFAH2 FP inh, PAFAH1B2 FP inh, PAFAH1B3 inh, pPAFAH FP inh)
O=C(O)CCC(=O)N1CCN(c2nc(-c3ccccc3Cl)c3cc(Br)ccc3n2)CC1	pPAFAH FP inh 33
CNC(=O)Nc1cccc(-c2ccnc(C)n2)c1	none
CCN(Cc1ccccc1)c1ccc(/C=N/NC(=O)c2cccc(S(=O)(=O)N3CCOCC3)c2)cc1	pPAFAH FP inh 28.3
Cc1[nH]c2ccccc2c1C(c1ccccn1)N1CCCC1 (configuration not stated)	none
O=C(CN1CCN(S(=O)(=O)c2ccc(Br)cc2)CC1)N/N=C/c1ccncc1	PAFAH1B2 FP inh 29
CCn1c2ccccc2c2cc(NC(=O)COC(=O)c3ccc(O)cc3)ccc21	pPAFAH FP inh 32.8
C/C(=N\NC(=O)c1cccs1)c1ccc2c(c1)OCO2	pPAFAH FP inh 28 (no result: HTRA1 inh, PAFAH2 FP inh, PAFAH1B2 FP inh, PAFAH1B3 inh)
O=C(NCCc1nc2ccccc2n1CCOc1cc(F)ccc1F)C1CCCCC1	none (no result: HTRA1 inh, PAFAH2 FP inh, PAFAH1B2 FP inh, PAFAH1B3 inh, pPAFAH FP inh)
COc1ccc(OC)c(S(=O)(=O)N(CC(=O)NC2CCC(C)CC2)c2cc(C)cc(C)c2)c1 (configuration not stated)	none (no result: HTRA1 inh, PAFAH2 FP inh, PAFAH1B2 FP inh, PAFAH1B3 inh, pPAFAH FP inh)
CC(NC(=O)C1CCCC1)c1ccc(Br)cc1 (configuration not stated)	PAFAH1B2 FP inh 39.6
COCCNC(=S)Nc1ccc(N2CCOCC2)c(S(=O)(=O)Nc2ccc(Cl)cc2)c1	none (no result: PAFAH2 FP inh, PAFAH1B2 FP inh, PAFAH1B3 inh, pPAFAH FP inh)
Cn1nc([N+](=O)[O-])c(C(C#N)c2ccccn2)c(Cl)c1=O (configuration not stated)	none
Cc1cccc2c1CCC1CN(Cc3ccccc3)S(=O)(=O)N21 (configuration not stated)	none (no result: HTRA1 inh, PAFAH2 FP inh, PAFAH1B2 FP inh, PAFAH1B3 inh, pPAFAH FP inh)
Cc1cccc(NC(=O)COC(=O)c2cccc3c2C(=O)c2ccccc2C3=O)c1C	pPAFAH FP inh 31
O=C(c1c[nH]c2ccc(S(=O)(=O)N3CCOCC3)cc2c1=O)N1CCCC1	none
O=C1C2CCCCN2C(=O)N1CCCCN1CCN(c2cccc(Cl)c2)CC1 (configuration not stated)	pPAFAH FP inh 25
CC(=O)Nc1ccc(C(=O)OCC(=O)Nc2ccccc2Sc2ccccc2)cc1	none
c1ccc(OCc2nn3c(Cn4cnc5ccccc54)nnc3s2)cc1	PAFAH1B2 FP inh 27
CC(=O)Nc1ccc(NC(=O)C(C)c2cccc(C(=O)c3ccccc3)c2)cc1 (configuration not stated)	pPAFAH FP inh 30
CCC1CCC(C(=O)NNC(=O)c2cc(-c3ccco3)[nH]n2)CC1 (configuration not stated)	pPAFAH FP inh 31
